Source: PubChem
Compounds with a hit are over-represented: about 4.5% of the library has one in this group of screens.
GPR7 antagonist: human neuropeptides B/W receptor 1 antagonism | AID 1861 | GPR7-expressing cells, fluorescence antagonist assay | inhibition, % at 4.4 µM | hit rate 1.1% among 290,000; in the data active = inhibition above about 16%, passing the limit was not always enough;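 also: cells stimulated with the agonist NPW; 0% = agonist with vehicle and 100% = vehicle without agonist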
Target sequence (P48145 whole entry, looked up): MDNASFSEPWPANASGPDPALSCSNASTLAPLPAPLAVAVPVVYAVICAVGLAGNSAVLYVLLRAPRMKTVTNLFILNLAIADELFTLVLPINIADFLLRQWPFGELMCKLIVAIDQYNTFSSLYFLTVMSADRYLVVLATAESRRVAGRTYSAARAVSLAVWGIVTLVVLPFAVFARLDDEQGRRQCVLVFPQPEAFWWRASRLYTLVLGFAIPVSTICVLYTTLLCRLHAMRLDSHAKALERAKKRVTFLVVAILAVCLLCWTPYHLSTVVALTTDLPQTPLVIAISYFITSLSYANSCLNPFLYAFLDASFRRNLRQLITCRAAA
TAAR1 ag: human TAAR1 agonism; hit rate 0.99% among 360,000; CHO RD-HGA16 TAAR1, Fluo-8 calcium fluorescence; vehicle wells 0%, saturating PEA agonist 100%; Q96RJ0; activation, % at 3 µM; AID 624467;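 active = activation above the mean activation of all test compounds in the run plus 3 SD, cut at about 38% in these data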
Target sequence (Q96RJ0 whole entry, looked up): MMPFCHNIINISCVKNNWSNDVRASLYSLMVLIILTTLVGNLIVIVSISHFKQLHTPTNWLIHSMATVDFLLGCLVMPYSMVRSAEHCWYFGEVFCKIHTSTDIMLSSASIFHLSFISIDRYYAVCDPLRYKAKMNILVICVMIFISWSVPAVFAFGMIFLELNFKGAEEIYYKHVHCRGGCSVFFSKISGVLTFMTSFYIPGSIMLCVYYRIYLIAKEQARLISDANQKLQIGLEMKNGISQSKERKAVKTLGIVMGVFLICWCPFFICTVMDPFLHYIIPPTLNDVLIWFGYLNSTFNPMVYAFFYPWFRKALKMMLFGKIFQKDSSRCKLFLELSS
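Test system: RD-HGA16 (CHO) cells co-expressing Gα16 and hTAAR1; dosing: one-point dosing at 3 µM (nominal); timing: 17-24 h seeding, 75 min 37 °C dye, 30 min RT; signal: kinetic Fluo-8 calcium fluorescence; read-out basis: % activation relative to PEA EC100 response; controls: DMSO and PEA EC100; replicates: n 1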
OX1R antag-1: blocks the human orexin 1 receptor; OX1R-expressing cells, FRET antagonist read-out; inhibition, % at 6.6 µM; hit rate 1.8% among 330,000; AID 485270; in the data active = inhibition mostly above about 38%, no sharp cut-off; inactive = mostly below about 40%;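 also: 0% = agonist challenge alone and 100% = reference antagonist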
OX1R antag-2: human HCRTR1 antagonism; O43613; CHO/OX1R cells, Fluo-8 calcium fluorescence, orexin A; inhibition, % at 5 µM; hit rate 0.43% among 330,000; AID 434989;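 active = inhibition above its plate's threshold, mean inhibition of all tested compounds on the plate plus 3 SD, cut at about 37% in these data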;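 also: 0% = orexin A challenge wells and 100% = SB-334867-A antagonist wells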
TAAR1 antag: human TAAR1 antagonism | Q96RJ0 | CHO RD-HGA16 TAAR1, Fluo-8 calcium fluorescence, antagonist | inhibition, % at 3 µM | hit rate 1.5% among 360,000;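 active = inhibition above a per-plate cutoff, the mean inhibition of test compounds on that plate plus 3 SD, cut at about 49% in these data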;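 also: 0% = DMSO plus EC80 beta-PEA response and 100% = DMSO alone without agonist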
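Test system – hTAAR1-expressing CHO RD-HGA16 cells, Gα16-coupled · Also added – β-PEA at EC80 concentration, post-compound challenge · Compound – 3 µM, single point · Incubation – dye loading 75 min at 37 °C, then 30 min room temperature · Measured by – Fluo-8 intracellular calcium dye fluorescence, real-time kinetic reads · Benchmarks – vehicle and agonist controls · Replicates – singlicate, one well per test compound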
CHO parental Ca: counter-screen: ATP calcium response change in parental CHO cells; hit rate 0.63% among 330,000; parental CHO-K1, ATP-induced calcium, Fluo-8 fluorescence; inhibition, % at 5.6 µM; AID 463079;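 active = inhibition above that plate's mean sample inhibition plus 3 SD, cut at about 26% in these data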;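 also: 0% = ATP-challenged DMSO wells and 100% = DMSO wells without ATP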
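Measured by: calcium-sensitive Fluo-8 fluorescence / Test system: CHO parental line / Controls: ATP-challenged DMSO wells low, unchallenged DMSO wells high / Measure: % inhibition / Compound: single nominal dose of 5.6 µM per compound / Replicates: single well per compound, no replicates / Reagent: ATP as calcium-mobilizing challenge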
* = called active by the depositor; nt = not tested or not shown.

SMILES	GPR7 antagonist	TAAR1 ag	OX1R antag-1	OX1R antag-2	TAAR1 antag	CHO parental Ca
Cc1ccc(S(=O)(=O)N(C)c2ccc(OCC(=O)Nc3ccc(C(=O)N(C)C)cc3)cc2)cc1C	nt	19	4	-12	22	-7
O=C(c1ccc([N+](=O)[O-])s1)N1CCCc2ccccc21	8	-6	67*	-6	18	-9
O=C1C=C(c2cccc3c2Oc2ccccc2S3)C[C@@H](c2ccc3c(c2)OCO3)C1	nt	5	nt	nt	8	nt
COc1ccccc1-[n+]1c(C)cc(/C=C2\Sc3ccccc3N2C)cc1C	5	22	39	62*	30	69*
COC(=O)C[C@@H]1OC[C@H](C)N1S(=O)(=O)c1ccc(C)cc1	nt	3	nt	nt	-14	nt
Cc1ccccc1S(=O)(=O)N1CCCc2nc(C)c(C)cc21	nt	0	nt	nt	-28	nt
O=C(Nc1ccc(S(=O)(=O)N2CCOCC2)cc1)c1ccccc1F	-3	6	-7	10	-13	-1
COC(=O)[C@]12CCCCC=C1N(Cc1cccc3ccccc13)C(=O)[C@H](CC(=O)NCc1ccccc1)C2	nt	2	nt	nt	42	nt
O=C(NC1CCCCC1)C(c1ccco1)N(Cc1cccs1)C(=O)Cn1nnc2ccccc21 (stereo unspecified)	22*	8	5	-9	20	-28
Cc1[nH]c2ccccc2c1CC(=O)Nc1ccc(Nc2cccnc2)c(-c2ccc(Cl)c(Cl)c2)c1	nt	2	nt	nt	10	nt
CN(CC(=O)NCC(=O)Nc1ccc(F)cc1)CC(=O)Nc1ccc(Cl)c(C(F)(F)F)c1	nt	1	nt	nt	3	nt
CCC(C)c1ccc(NC(=O)c2cccs2)cc1 (stereo unspecified)	-1	7	40*	17	-3	-12
CCOC(=O)C1=CN(Cc2cccc(F)c2)S(=O)(=O)N(CC)C1c1ccc(Br)cc1F (stereo unspecified)	nt	1	16	30	13	2
CCc1nnc(NC(=O)C2c3ccccc3Oc3ccccc32)s1	-8	51*	-7	-28	-24	-41
Oc1ccc(Oc2ccc(Oc3ccc(O)cc3)cc2)cc1	-7	8	24	-2	51*	3
COc1ccc(C(CNC(=O)Cc2cccs2)N(C)C)cc1 (stereo unspecified)	-6	1	-2	-28	4	-11
CC1(C)CC[C@]2(C(=O)O)[C@H](O)C[C@]3(C)C(=CCC4[C@@]5(C)C[C@H](O)[C@H](O)[C@@](C)(CO)C5CC[C@]43C)[C@@H]2C1 (stereo partly specified)	nt	1	7	24	-22	74*
COc1cccc(-c2nn(C)c3sc(C(=O)NCc4ccc(C)o4)cc23)c1	-14	7	72*	-25	11	-22
C[C@H](CO)N1C[C@H](C)[C@@H](CN(C)C(=O)Nc2ccc3c(c2)OCO3)OCc2cn(nn2)CCCC1=O	nt	0	nt	nt	5	nt
CC(C)C[C@H](NS(=O)(=O)c1ccc(F)cc1F)C(=O)N1CCC[C@H]1C(=O)NCc1ccccc1	nt	0	nt	nt	1	nt
Cc1cc(-c2nc3ccccc3o2)c2ccccc2n1	-9	14	45*	-20	9	-34
CCc1cc2c3c(c1)C(C)CC(C)(C)N3C(=O)/C2=C1\SC(=O)NC1=O (stereo unspecified)	-18	1	4	-20	-21	-5
O=C(NCCN1CCN(c2ccc([N+](=O)[O-])cc2)CC1)NCc1ccccc1	-1	13	34*	-12	-3	1
CCCC(=O)Nc1ccc2c(c1)C(=O)N(C)C[C@@H](OC)[C@H](C)CN(Cc1ccc(-c3ccccn3)cc1)[C@@H](C)CO2	nt	0	nt	nt	-36	nt
Cc1ccc2c(c1)c(N=O)c(O)n2Cc1ccc(Cl)cc1	-5	2	6	-2	-22	36*
SMILES	GPR7 antagonist	TAAR1 ag	OX1R antag-1	OX1R antag-2	TAAR1 antag	CHO parental Ca
O=C(OCC(=O)N1CCCC1=O)c1cccc([N+](=O)[O-])c1	-10	0	48*	-19	-21	-4
O=C(O)c1cccc(NC(=S)N/N=C/c2ccccc2OCc2ccc(Br)cc2)c1	-8	-2	50	16	-1	42*
COc1ccc(-n2c(O)c(/C=N/NS(=O)(=O)c3cc(C)ccc3C)c3ccccc3c2=O)cc1OC	-16	42*	25	10	50*	2
COc1cc2c(c(OC3OC(CO)C(O)C(O)C3O)c1)C(=O)CC(c1ccc(O)cc1)O2 (stereo unspecified)	nt	1	nt	nt	0	nt
CCOc1cc(C)c(S(=O)(=O)NC2CC(C)(C)NC(C)(C)C2)cc1C	-2	1	26	-19	8	-21
Cc1cc(S(=O)(=O)N2CCOCC2)ccc1OCC(=O)NCCN1CCOCC1	-10	-2	9	-8	8	-5
COc1cc(/C=C/C(=O)c2ccc(C)c([N+](=O)[O-])c2)cc(OC)c1O	-10	45*	25	-8	14	-27
CCn1cc([N+](=O)[O-])c(C(=O)N2N=C(c3ccc(Cl)c(Cl)c3)CC2c2ccccc2O)n1 (stereo unspecified)	-3	10	18	73*	23	44*
COc1ccccc1CNC(=O)C1CCCN(S(=O)(=O)c2cccc3nsnc23)C1 (stereo unspecified)	6	1	28	-16	-6	-24
COc1ccc2[nH]cc(C(=O)NCCc3ccccc3)c(=O)c2c1	-1	15	10	-24	16	-14
COc1ccc(C(=O)C(CN2CCOCC2)c2ccccc2)cc1F (stereo unspecified)	35*	4	nt	nt	-8	nt
O=C(CN1CCN(C(=O)C2CCN(C(=O)/C=C/c3ccccc3)CC2)CC1)Nc1ccccc1Cl	nt	3	nt	nt	-9	nt
COCCOC(=O)c1c(C)n(C)c2ccc(OC(=O)N3CCOCC3)cc12	2	2	5	-13	1	-7
OC[C@@H]1CN(Cc2ccc3c(c2)OCO3)C[C@H](n2cnc3c(N4CCN(c5ccccc5)CC4)ncnc32)O1	nt	12	nt	nt	55*	nt
COc1ncccc1-c1cc2nc(NCCCN(C)C)n(C)c(=O)c2s1	nt	-1	nt	nt	7	nt
Cc1sc(NC(=O)CSc2nnc3scc(-c4ccccc4)n23)c(C#N)c1C	-5	9	6	-15	4	-11
COC(=O)C1=C(C)N(C)C(=NCc2ccc3c(c2)OCO3)NC1c1ccc(C(F)(F)F)cc1 (stereo unspecified)	nt	15	nt	nt	7	nt
NC(=O)c1c(N)[nH]c(C(=O)c2ccccc2)c1-c1ccccc1	nt	7	nt	nt	-11	nt
COc1ccc(C(=O)/C(=C\c2ccco2)N2C=CC=CC2=C(C#N)C#N)cc1	47*	nt	66*	31	nt	26
Cc1cc(C)nc(N2CCCC(C(=O)Nc3ccc4c(c3)OCO4)C2)n1 (stereo unspecified)	5	38*	1	-10	67*	-8
